Measured values: ChEMBL document CHEMBL1165886, “Synthesis, anticonvulsant and toxicity screening of newer pyrimidine semicarbazone derivatives” (Eur J Med Chem, 2010)
Calls of active or inactive are those of the source. No cut-off for these calls is given here.

Columns and labels:
Mus musculus [1] = experiment: Anticonvulsant activity in ip dosed Albino mouse assessed as protection against maximal electric shock-induced seizure after 0.5 hrs; assay type: functional
How it was run: (§1)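 Mice given test compound i.p. in polyethylene glycol at 30, 100 and 300 mg/kg; corneal electrodes delivered 50 mA, 60 Hz for 0.25 s at 0.5 h and 4.0 h after dosing. Protection scored as abolition of hind limb tonic extension.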

Mus musculus [2] = experiment: Anticonvulsant activity in Albino mouse assessed as protection against maximal electric shock-induced seizure at 300 mg/kg, ip after 4 hrs; assay type: functional, organism-based; design: dose 300 mg/kg; how it was run: as §1
Mus musculus [3] = experiment: Anticonvulsant activity in Albino mouse assessed as protection against scPTZ-induced seizure at 300 mg/kg, ip after 0.5 hrs; assay type: functional, organism-based; design: dose 300 mg/kg
How it was run: (§2)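 Test compound given i.p. in polyethylene glycol at 30, 100 and 300 mg/kg. Pentylenetetrazole 75 mg/kg, as a 0.5% solution, injected subcutaneously in the posterior midline. Animals examined 0.5 h and 4 h after dosing. Value is the minimum dose active in half or more of the mice; dash means no activity at maximum dose.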

Mus musculus [4] = experiment: Anticonvulsant activity in Albino mouse assessed as protection against scPTZ-induced seizure at 300 mg/kg, ip after 4 hrs; assay type: functional, organism-based; design: dose 300 mg/kg; how it was run: as §2
Mus musculus [5] = experiment: Anticonvulsant activity in Albino mouse assessed as protection against maximal electric shock-induced seizure at 300 mg/kg, ip after 0.5 hrs; assay type: functional, organism-based; design: dose 300 mg/kg; how it was run: as §1
Mus musculus [6] = experiment: Anticonvulsant activity in ip dosed Albino mouse assessed as protection against maximal electric shock-induced seizure after 4 hrs; assay type: functional; how it was run: as §1
Mus musculus [7] = species: Mus musculus; experiment: Hepatotoxicity in Albino mouse assessed as change in SGPT level; assay type: toxicity, organism-based; conditions: in vivo
How it was run: (§3)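 Serum alkaline phosphatase, SGOT and SGPT levels measured in treated mice versus control; transaminases estimated by the Reitman–Frankel method. Results given as mean ± SEM.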

Mus musculus [8] = experiment: Neurotoxicity in Albino mouse assessed as minimal motor impairment at 300 mg/kg, ip after 4 hrs by rotarod test; assay type: toxicity, organism-based; design: dose 300 mg/kg, route intraperitoneal; conditions: in vivo
How it was run: (§4)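 Mice pretrained on an accelerating rotorod, 3.2 cm diameter, rotating at 10 rpm. Test compound given i.p. in polyethylene glycol at 30, 100 and 300 mg/kg; examined at 0.5 h and 4 h. Neurotoxicity = inability to hold equilibrium on the rod for at least 1 min in each trial. Minimum dose affecting half or more of mice reported.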

Mus musculus [9] = species: Mus musculus; experiment: Hepatotoxicity in Albino mouse assessed as albumin level measured per 100 mL (RVb =1.45 +/- 0.06 g); assay type: toxicity, organism-based; conditions: in vivo
Mus musculus [10] = species: Mus musculus; experiment: Hepatotoxicity in Albino mouse assessed as total protein level measured per 100 mL (RVb = 1.69 +/- 0.05 g); assay type: toxicity, organism-based; conditions: in vivo
Mus musculus [11] = species: Mus musculus; experiment: Hepatotoxicity in Albino mouse assessed as globulin level measured per 100 mL (RVb = 0.24 +/- 0.03 g); assay type: toxicity, organism-based; conditions: in vivo
Mus musculus [12] = experiment: Anticonvulsant activity in ip dosed Albino mouse assessed as protection against scPTZ-induced seizure after 0.5 hrs; assay type: functional; how it was run: as §2
Mus musculus [13] = experiment: Neurotoxicity in Albino mouse assessed as minimal motor impairment at 300 mg/kg, ip after 0.5 hrs by rotarod test; assay type: toxicity, organism-based; design: dose 300 mg/kg, route intraperitoneal; conditions: in vivo; how it was run: as §4
Mus musculus [14] = experiment: Anticonvulsant activity in ip dosed Albino mouse assessed as protection against scPTZ-induced seizure after 4 hrs; assay type: functional; how it was run: as §2
Mus musculus [15] = species: Mus musculus; experiment: Hepatotoxicity in Albino mouse assessed as change in alkaline phosphatase level; assay type: toxicity, organism-based; conditions: in vivo; how it was run: as §3
Mus musculus [16] = species: Mus musculus; experiment: Hepatotoxicity in Albino mouse assessed as change in SGOT level; assay type: toxicity, organism-based; conditions: in vivo; how it was run: as §3
[17] = Neurotoxicity in ip dosed Albino mouse assessed as minimal motor impairment after 4 hrs by rotarod test; assay type: toxicity, organism-based; conditions: in vivo; how it was run: as §4
[18] = Neurotoxicity in ip dosed Albino mouse assessed as minimal motor impairment after 0.5 hrs by rotarod test; assay type: toxicity, organism-based; conditions: in vivo; how it was run: as §4

SMILES	ED50 (Mus musculus [1]) [mg/kg]	Activity (Mus musculus [3])	Activity (Mus musculus [4])	Activity (Mus musculus [5])	ED50 (Mus musculus [6]) [mg/kg]	ED50 (Mus musculus [12]) [mg/kg]	ED50 (Mus musculus [14]) [mg/kg]	TD50 at 4 h [17] [mg/kg]	TD50 at 0.5 h [18] [mg/kg]	also measured
COc1ccc(-c2cc(-c3ccc(Cl)cc3)nc(NC(=O)N/N=C(/C)c3ccc(C)cc3)n2)cc1	300	inactive	inactive	–	–	–	–	–	–	Activity (Mus musculus [2]): inactive
COc1ccc(/C(C)=N\NC(=O)Nc2nc(-c3ccc(Cl)cc3)cc(-c3ccc([N+](=O)[O-])cc3)n2)cc1	–	inactive	inactive	inactive	300	–	–	–	–	–
COc1ccc(-c2cc(-c3ccc(F)cc3)nc(NC(=O)N/N=C\c3ccccc3Cl)n2)c(OC)c1	–	inactive	inactive	inactive	300	–	–	–	–	–
COc1ccc(-c2cc(-c3ccc(Cl)cc3)nc(NC(=O)N/N=C\c3ccc([N+](=O)[O-])cc3)n2)cc1OC	30	–	–	–	100	100	100	–	–	Activity (Mus musculus [7]): Non-toxic; Activity (Mus musculus [8]): Non-toxic; Activity (Mus musculus [9]): 1.74 g; Activity (Mus musculus [10]): 2 g; Activity (Mus musculus [11]): 0.26 g; Activity (Mus musculus [13]): Non-toxic; Activity (Mus musculus [15]): Non-toxic; Activity (Mus musculus [16]): Non-toxic
C/C(=N/NC(=O)Nc1nc(-c2ccc(F)cc2)cc(-c2ccc([N+](=O)[O-])cc2)n1)c1ccc(C)cc1	100	–	–	–	300	300	300	300	–	Activity (Mus musculus [13]): Non-toxic
O=C1NC(=O)C(c2ccccc2)(c2ccccc2)N1 [PHENYTOIN]	30	inactive	inactive	–	30	–	–	100	100	–
COc1ccc(-c2cc(-c3ccc(F)cc3)nc(NC(=O)N/N=C\c3ccc([N+](=O)[O-])cc3)n2)cc1OC	100	–	inactive	–	300	300	–	300	–	Activity (Mus musculus [13]): Non-toxic
C/C(=N/NC(=O)Nc1nc(-c2ccc(Cl)cc2)cc(-c2ccc([N+](=O)[O-])cc2)n1)c1ccc(C)cc1	300	inactive	–	–	300	–	300	–	–	–
C/C(=N/NC(=O)Nc1nc(-c2ccc(C)cc2)cc(-c2ccc(F)cc2)n1)c1ccc(Cl)cc1	30	–	–	–	100	100	300	300	–	Activity (Mus musculus [7]): Non-toxic; Activity (Mus musculus [9]): 1.62 g; Activity (Mus musculus [10]): 1.93 g; Activity (Mus musculus [11]): 0.31 g; Activity (Mus musculus [13]): Non-toxic; Activity (Mus musculus [15]): Non-toxic; Activity (Mus musculus [16]): Non-toxic
C/C(=N/NC(=O)Nc1nc(-c2ccc(C)cc2)cc(-c2ccc(Cl)cc2)n1)c1ccc(Cl)cc1	30	–	–	–	300	300	300	–	–	Activity (Mus musculus [7]): Non-toxic; Activity (Mus musculus [8]): Non-toxic; Activity (Mus musculus [9]): 1.52 g; Activity (Mus musculus [10]): 1.71 g; Activity (Mus musculus [11]): 0.19 g; Activity (Mus musculus [13]): Non-toxic; Activity (Mus musculus [15]): Non-toxic; Activity (Mus musculus [16]): Non-toxic
COc1ccc(-c2cc(-c3ccc(Cl)cc3)nc(NC(=O)N/N=C(/C)c3ccccc3Cl)n2)cc1	–	inactive	–	inactive	–	–	300	–	–	Activity (Mus musculus [2]): inactive
COc1ccc(-c2cc(-c3ccc(F)cc3)nc(NC(=O)N/N=C\c3cccc(Cl)c3)n2)cc1OC	300	inactive	inactive	–	300	–	–	–	–	–
COc1ccc(-c2cc(-c3ccc(F)cc3)nc(NC(=O)N/N=C(/C)c3ccc(C)cc3)n2)cc1	–	–	–	inactive	100	300	–	–	100	Activity (Mus musculus [8]): Non-toxic
COc1ccc(-c2cc(-c3ccc(Cl)cc3)nc(NC(=O)N/N=C\c3ccccc3Cl)n2)c(OC)c1	–	inactive	inactive	inactive	300	–	–	–	–	–
CCC1(C)CC(=O)NC1=O (stereo unspecified) [ETHOSUXIMIDE]	–	–	–	inactive	–	100	300	–	–	Activity (Mus musculus [8]): Non-toxic; Activity (Mus musculus [2]): inactive; Activity (Mus musculus [13]): Non-toxic
CCC1(c2ccccc2)C(=O)NC(=O)NC1=O [PHENOBARBITAL]	100	inactive	inactive	–	30	–	–	300	100	–
C/C(=N/NC(=O)Nc1nc(-c2ccc(C)cc2)cc(-c2ccc(F)cc2)n1)c1ccc([N+](=O)[O-])cc1	100	inactive	–	–	300	–	300	100	100	–
COc1ccc(-c2cc(-c3ccc(Cl)cc3)nc(NC(=O)N/N=C\c3ccccc3[N+](=O)[O-])n2)c(OC)c1	–	inactive	inactive	inactive	300	–	–	–	–	–
COc1ccc(-c2cc(-c3ccc(Cl)cc3)nc(NC(=O)N/N=C\c3cccc(Cl)c3)n2)cc1OC	100	inactive	–	–	300	–	300	300	300	–
COc1ccc(/C(C)=N\NC(=O)Nc2nc(-c3ccc(F)cc3)cc(-c3ccc([N+](=O)[O-])cc3)n2)cc1	100	–	–	–	–	100	300	–	300	Activity (Mus musculus [8]): Non-toxic; Activity (Mus musculus [2]): inactive
C/C(=N/NC(=O)Nc1nc(-c2ccc(C)cc2)cc(-c2ccc(Cl)cc2)n1)c1ccc([N+](=O)[O-])cc1	100	–	–	–	300	300	300	100	100	–
COc1ccc(-c2cc(-c3ccc(F)cc3)nc(NC(=O)N/N=C\c3ccccc3[N+](=O)[O-])n2)c(OC)c1	300	inactive	–	–	–	–	300	–	–	Activity (Mus musculus [2]): inactive
